Reference: ChEMBL document CHEMBL1154547, “Salicylanilide esters of N-protected amino acids as novel antimicrobial agents” (Bioorg Med Chem Lett, 2009)
≈ marks a conversion by molar mass, not a printed value.

How the values were obtained:
[1] = Lipophilicity, log K of the compound; type: physicochemical
Procedure, shortened: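 Mobile phase used methanol as organic modifier. The capacity factor k was measured and log k calculated from it. Chiral compounds were measured several times.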

Candida albicans [2] = assay: Antifungal activity against Candida albicans ATCC 44859 after 24 hrs by broth microdilution method; type: functional; details: ATCC 44859, 24 h
Procedure, shortened: (§1)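 In vitro antifungal screening against eight strains. Compounds tested at concentrations in the range 62.5–1.95 µmol/L.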

Candida tropicalis [3] = assay: Antifungal activity against Candida tropicalis ATCC 156 after 24 hrs by broth microdilution method; type: functional; details: ATCC 156, 24 h; procedure, shortened: as §1
Pichia kudriavzevii [4] = assay: Antifungal activity against Candida krusei E28 after 24 hrs by broth microdilution method; type: functional; procedure, shortened: as §1
Nakaseomyces glabratus [5] = assay: Antifungal activity against Candida glabrata 20/I after 24 hrs by broth microdilution method; type: functional; procedure, shortened: as §1
Trichosporon beigelii [6] = assay: Antifungal activity against Trichosporon beigelii 1188 after 24 hrs by broth microdilution method; type: functional; procedure, shortened: as §1
Aspergillus fumigatus [7] = assay: Antifungal activity against Aspergillus fumigatus 231 after 24 hrs by broth microdilution method; type: functional; procedure, shortened: as §1
Lichtheimia corymbifera [8] = assay: Antifungal activity against Absidia corymbifera 272 after 24 hrs by broth microdilution method; type: functional; procedure, shortened: as §1
[9] = tested on: Trichophyton mentagrophytes; assay: Antifungal activity against Trichophyton mentagrophytes 445 after 24 hrs by broth microdilution method; type: functional; procedure, shortened: as §1
Candida albicans [10] = assay: Antifungal activity against Candida albicans ATCC 44859 after 48 hrs by broth microdilution method; type: functional; details: ATCC 44859, 48 h; procedure, shortened: as §1
Candida tropicalis [11] = assay: Antifungal activity against Candida tropicalis ATCC 156 after 48 hrs by broth microdilution method; type: functional; details: ATCC 156, 48 h; procedure, shortened: as §1
Pichia kudriavzevii [12] = assay: Antifungal activity against Candida krusei E28 after 48 hrs by broth microdilution method; type: functional; procedure, shortened: as §1
Nakaseomyces glabratus [13] = assay: Antifungal activity against Candida glabrata 20/I after 48 hrs by broth microdilution method; type: functional; procedure, shortened: as §1
Trichosporon beigelii [14] = assay: Antifungal activity against Trichosporon beigelii 1188 after 48 hrs by broth microdilution method; type: functional; procedure, shortened: as §1
Aspergillus fumigatus [15] = assay: Antifungal activity against Aspergillus fumigatus 231 after 48 hrs by broth microdilution method; type: functional; procedure, shortened: as §1
Lichtheimia corymbifera [16] = assay: Antifungal activity against Absidia corymbifera 272 after 48 hrs by broth microdilution method; type: functional; procedure, shortened: as §1
[17] = tested on: Trichophyton mentagrophytes; assay: Antifungal activity against Trichophyton mentagrophytes 445 after 48 hrs by broth microdilution method; type: functional; procedure, shortened: as §1
[18] = tested on: Mycobacterium tuberculosis; assay: Antitubercular activity against Mycobacterium tuberculosis H37Rv by microplate alamar blue assay; type: functional
[19] = tested on: Mycobacterium tuberculosis; assay: Antitubercular activity against Mycobacterium tuberculosis H37Rv at 6.25 ug/ml by microplate alamar blue assay; type: functional
Procedure, shortened: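 Primary single-concentration screen at the TAACF against M. tuberculosis H37Rv (ATCC 27294) in BACTEC 12B medium, read by Microplate Alamar Blue Assay. Each compound was tested at 6.25 per mL, or at the molar equivalent of the highest-molecular-weight compound in its congener series.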

SMILES	log K [1]	IC80 (Candida albicans [2]) [µg/mL]	IC80 (Candida tropicalis [3]) [µg/mL]	IC80 (Pichia kudriavzevii [4]) [µg/mL]	IC80 (Nakaseomyces glabratus [5]) [µg/mL]	IC80 (Trichosporon beigelii [6]) [µg/mL]	IC80 (Aspergillus fumigatus [7]) [µg/mL]	IC80 (Lichtheimia corymbifera [8]) [µg/mL]	IC80 [9] [µg/mL]	IC80 (Candida albicans [10]) [µg/mL]	IC80 (Candida tropicalis [11]) [µg/mL]	IC80 (Pichia kudriavzevii [12]) [µg/mL]	IC80 (Nakaseomyces glabratus [13]) [µg/mL]	IC80 (Trichosporon beigelii [14]) [µg/mL]	IC80 (Aspergillus fumigatus [15]) [µg/mL]	IC80 (Lichtheimia corymbifera [16]) [µg/mL]	IC80 [17] [µg/mL]	MIC [18] [µg/mL]	inhibition at 6.25 µg/mL [19] [%]
CC(C)[C@H](NC(=O)OCc1ccccc1)C(=O)Oc1ccc(Cl)cc1C(=O)Nc1ccc(Cl)cc1	0.9421	> 62.5	> 62.5	31.2 (≈ 60.6 µM)	> 62.5	> 62.5	> 62.5	> 62.5	15.6 (≈ 30.3 µM)	> 62.5	> 62.5	15.6 (≈ 30.3 µM)	> 62.5	31.2 (≈ 60.6 µM)	> 62.5	> 62.5	15.6 (≈ 30.3 µM)	> 6.25	38
OC(Cn1cncn1)(Cn1cncn1)c1ccc(F)cc1F [FLUCONAZOLE]	–	0.06 (≈ 0.196 µM)	0.12 (≈ 0.392 µM)	3.91 (≈ 12.8 µM)	0.98 (≈ 3.2 µM)	0.24 (≈ 0.784 µM)	> 125	> 125	1.95 (≈ 6.37 µM)	0.12 (≈ 0.392 µM)	> 125	15.6 (≈ 51 µM)	3.91 (≈ 12.8 µM)	0.48 (≈ 1.57 µM)	> 125	> 125	3.91 (≈ 12.8 µM)	–	–
O=C(CNC(=O)OCc1ccccc1)Oc1ccc(Cl)cc1C(=O)Nc1ccc(Cl)cc1	0.6367	62.5 (≈ 132 µM)	31.2 (≈ 66 µM)	31.2 (≈ 66 µM)	62.5 (≈ 132 µM)	62.5 (≈ 132 µM)	> 62.5	31.2 (≈ 66 µM)	15.6 (≈ 33 µM)	62.5 (≈ 132 µM)	31.2 (≈ 66 µM)	31.2 (≈ 66 µM)	62.5 (≈ 132 µM)	> 62.5	> 62.5	62.5 (≈ 132 µM)	15.6 (≈ 33 µM)	> 6.25	16
CC(C)[C@@H](NC(=O)OCc1ccccc1)C(=O)Oc1ccc(Cl)cc1C(=O)Nc1ccc(Cl)cc1	0.9417	> 62.5	> 62.5	31.2 (≈ 60.6 µM)	> 62.5	> 62.5	> 62.5	> 62.5	15.6 (≈ 30.3 µM)	> 62.5	> 62.5	31.2 (≈ 60.6 µM)	> 62.5	> 62.5	> 62.5	> 62.5	15.6 (≈ 30.3 µM)	> 6.25	77
O=C(N[C@@H](Cc1ccccc1)C(=O)Oc1ccc(Cl)cc1C(=O)Nc1ccc(Cl)cc1)OCc1ccccc1	1.0971	62.5 (≈ 111 µM)	31.2 (≈ 55.5 µM)	15.6 (≈ 27.7 µM)	31.2 (≈ 55.5 µM)	31.2 (≈ 55.5 µM)	> 62.5	15.6 (≈ 27.7 µM)	7.81 (≈ 13.9 µM)	62.5 (≈ 111 µM)	31.2 (≈ 55.5 µM)	15.6 (≈ 27.7 µM)	31.2 (≈ 55.5 µM)	62.5 (≈ 111 µM)	> 62.5	15.6 (≈ 27.7 µM)	7.81 (≈ 13.9 µM)	> 6.25	16
O=C(CNC(=O)OCc1ccccc1)Oc1ccc(Cl)cc1C(=O)Nc1cccc(Cl)c1	0.6119	> 62.5	> 62.5	62.5 (≈ 132 µM)	62.5 (≈ 132 µM)	> 62.5	> 62.5	62.5 (≈ 132 µM)	31.2 (≈ 66 µM)	> 62.5	> 62.5	62.5 (≈ 132 µM)	> 62.5	> 62.5	> 62.5	62.5 (≈ 132 µM)	31.2 (≈ 66 µM)	> 6.25	7
O=C(CNC(=O)OCc1ccccc1)Oc1ccc(Cl)cc1C(=O)Nc1ccc(C(F)(F)F)cc1	0.7292	62.5 (≈ 123 µM)	125 (≈ 247 µM)	31.2 (≈ 61.7 µM)	31.2 (≈ 61.7 µM)	31.2 (≈ 61.7 µM)	125 (≈ 247 µM)	31.2 (≈ 61.7 µM)	15.6 (≈ 30.8 µM)	62.5 (≈ 123 µM)	> 125	31.2 (≈ 61.7 µM)	> 125	31.2 (≈ 61.7 µM)	> 125	31.2 (≈ 61.7 µM)	15.6 (≈ 30.8 µM)	> 6.25	89
C[C@H](NC(=O)OCc1ccccc1)C(=O)Oc1ccc(Cl)cc1C(=O)Nc1ccc(C(F)(F)F)cc1	0.8149	62.5 (≈ 120 µM)	500 (≈ 960 µM)	7.81 (≈ 15 µM)	125 (≈ 240 µM)	62.5 (≈ 120 µM)	7.81 (≈ 15 µM)	31.2 (≈ 60 µM)	1.95 (≈ 3.74 µM)	250 (≈ 480 µM)	500 (≈ 960 µM)	31.2 (≈ 60 µM)	250 (≈ 480 µM)	250 (≈ 480 µM)	15.6 (≈ 30 µM)	62.5 (≈ 120 µM)	1.95 (≈ 3.74 µM)	3.13 (≈ 6.01 µM)	99
NNC(=O)c1ccncc1 [ISONIAZID]	–	–	–	–	–	–	–	–	–	–	–	–	–	–	–	–	–	0.025 (≈ 0.182 µM)	–
C[C@@H](NC(=O)OCc1ccccc1)C(=O)Oc1ccc(Cl)cc1C(=O)Nc1cccc(Cl)c1	0.699	62.5 (≈ 128 µM)	62.5 (≈ 128 µM)	31.2 (≈ 64.1 µM)	62.5 (≈ 128 µM)	> 62.5	> 62.5	31.2 (≈ 64.1 µM)	7.81 (≈ 16 µM)	> 62.5	> 62.5	31.2 (≈ 64.1 µM)	62.5 (≈ 128 µM)	> 62.5	> 62.5	31.2 (≈ 64.1 µM)	7.81 (≈ 16 µM)	> 6.25	36
C[C@H](NC(=O)OCc1ccccc1)C(=O)Oc1ccc(Cl)cc1C(=O)Nc1cccc(Cl)c1	0.6995	31.2 (≈ 64.1 µM)	> 62.5	31.2 (≈ 64.1 µM)	31.2 (≈ 64.1 µM)	> 62.5	62.5 (≈ 128 µM)	15.6 (≈ 32.1 µM)	7.81 (≈ 16 µM)	> 62.5	> 62.5	31.2 (≈ 64.1 µM)	> 62.5	> 62.5	> 62.5	15.6 (≈ 32.1 µM)	7.81 (≈ 16 µM)	3.13 (≈ 6.42 µM)	97
O=C(CNC(=O)OCc1ccccc1)Oc1ccc(Cl)cc1C(=O)Nc1ccc(Cl)c(Cl)c1	0.8639	> 62.5	> 62.5	> 62.5	> 62.5	> 62.5	> 62.5	62.5 (≈ 123 µM)	31.2 (≈ 61.5 µM)	> 62.5	> 62.5	> 62.5	> 62.5	> 62.5	> 62.5	> 62.5	31.2 (≈ 61.5 µM)	> 6.25	0
